Data on 5 molecules can be found in ChEMBL document CHEMBL4373712, “Bioactivatable Pseudotripeptidization of Cyclic Dipeptides To Increase the Affinity toward Oligopeptide Transporter 1 for Enhanced Oral Absorption: An Application to Cyclo(l-Hyp-l-Ser) (JBP485)” (J Med Chem, 2019).

Series [1] in a line: Half life in 0.1 M HCl at 5 mM by HPLC analysis. The format is physicochemical. A digest of the protocol:
(§1)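 Compound at 5 mM in 0.1 M HCl, pH 4.5 acetate buffer, pH 5.8/6.8/7.2 phosphate buffers, SGF (pH 1.2) and SIF (pH 6.8), prepared per Chinese Pharmacopoeia. Samples taken at 0-20 h and analyzed by HPLC-UV. k = 2.303×slope of log C versus time; t1/2 = 0.693/k.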

Series [2] is described as follows: Half life in pH 4.5 acetate buffer at 5 mM by HPLC analysis. Type of series: physicochemical. A digest of the protocol: as §1
Series [3] is described as follows: Half life in pH 5.8 phosphate buffer at 5 mM by HPLC analysis. Type of series: physicochemical. A digest of the protocol: as §1
Series [4] is described as follows: Half life in pH 6.8 phosphate buffer at 5 mM by HPLC analysis. The format is physicochemical. In outline: as §1
The nature of series [5]: Half life in pH 7.2 phosphate buffer at 5 mM by HPLC analysis. The format is physicochemical. A digest of the protocol:
as §1

A short description of series [6]: Half life in pH 1.2 simulated gastric fluid at 5 mM by HPLC analysis. The format is ADME. A digest of the protocol:
as §1

A short description of series [7]: Half life in pH 6.8 simulated intestinal fluid at 5 mM by HPLC analysis. Type of series: ADME. In outline: as §1
Series [8] can be described thus: Half life in Sprague-Dawley rat intestinal homogenates at 5 mM by HPLC analysis. The format is ADME, tissue-based, Intestine. A digest of the protocol: (§2)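 Jejunum and liver homogenates from male SD rats in pH 7.4 PBS, adjusted to 200 µg/mL protein, and rat plasma. Each incubated with compound at 5 mM at 37 °C.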
Series [9] in a line: Half life in Sprague-Dawley rat liver homogenates at 5 mM by HPLC analysis. Type of series: ADME, tissue-based. In outline: as §2
A short description of series [10]: Half life in Sprague-Dawley rat plasma at 5 mM by HPLC analysis. Type of series: ADME, cell-free. In outline: as §2
Series [11] in a line: Ratio of half-life in pH 7.2 phosphate buffer to half-life in Sprague-Dawley rat intestinal homogenates. The format is ADME, tissue-based. The following applies: tissue homogenate.
Series [12] in a line: Ratio of half-life in pH 7.2 phosphate buffer to half-life in Sprague-Dawley rat liver homogenates. The format is ADME, tissue-based. As to conditions: tissue homogenate.
Series [13] is described as follows: Ratio of half-life in pH 7.2 phosphate buffer to half-life in Sprague-Dawley rat plasma. The format is ADME.
Series [14] in a line: AUC (0 to t) in Sprague-Dawley rat assessed as JBP485 level at 12 mg/kg equiv of JBP485 administered orally by UPLC-MS/MS analysis. The format is ADME, organism-based. The following applies: in vivo, po. A digest of the protocol: (§3)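 Male SD rats, 200-250 g, fasted 12 h with water, n=6. Oral dose of 12 mg/kg as JBP485 equivalent; dose-effect arms at 12 and 100 mg/kg. JBP485 given iv at 6 mg/kg as the reference. Jugular blood taken at 0.083-10 h. Plasma JBP485 by UPLC-MS/MS. Absolute F = (AUCpo×Div)/(AUCiv×Dpo)×100%, using AUC0-t.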

Series [15] can be described thus: Cmax in Sprague-Dawley rat assessed as JBP485 level at 12 mg/kg equiv of JBP485 administered orally by UPLC-MS/MS analysis. Type of series: ADME, organism-based. More on the design: dose 12 mg/kg, route oral. The following applies: in vivo, po. In outline: as §3
Series [16] is described as follows: Tmax in Sprague-Dawley rat assessed as JBP485 level at 12 mg/kg equiv of JBP485 administered orally by UPLC-MS/MS analysis. Type of series: ADME, organism-based. As to conditions: in vivo, po. In outline:
(§4)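 Fasted male SD rats (200–250 g), oral 12 mg/kg (prodrugs calculated as JBP485). Jugular blood 0.083–10 h, centrifuged, plasma JBP485 by UPLC-MS/MS; n=6.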

Series [17] is described as follows: Terminal half-life in Sprague-Dawley rat assessed as JBP485 level at 12 mg/kg equiv of JBP485 administered orally by UPLC-MS/MS analysis. The format is ADME, organism-based. As to conditions: in vivo, po. A digest of the protocol: as §4
Series [18] can be described thus: Oral bioavailability in Sprague-Dawley rat assessed as JBP485 level at 12 mg/kg equiv of JBP485 by UPLC-MS/MS analysis. The format is ADME, organism-based. The following applies: in vivo. A digest of the protocol:
as §3

The nature of series [19]: Apparent permeability across human Caco2 cells at 0.5 mM measured after 5 to 60 mins by UPLC-MS/MS analysis. Type of series: ADME, cell-based. As to conditions: caco-2, 500 µM. In outline: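 Caco-2 cells grown on 0.4 µm transwell inserts; monolayers used only with TEER >300 Ω/cm². Compound at 0.5 mM in apical pH 6.0 HBSS, basolateral pH 7.4 HBSS, 37 °C. Basolateral samples taken at 5, 15, 30, 45 and 60 min. Quantified by UPLC-MS/MS; Papp from steady-state flux, area and initial donor concentration. Three repeats.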
(Passage across Caco-2 layers is used to estimate intestinal permeability.)

Substrate in series [20]: O=C(O)[C@H](CO)NC(=O)[C@@H]1C[C@@H](O)CN1
Kind of series: (§5) Substrate activity at PEPT1 in human Caco2 cells assessed as Km measured after 10 mins by Eadie-Hofstee plot analysis. Type of series: ADME, cell-based. In outline: (§6)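 Caco-2 uptake at 0.2–5 mM compound for 10 min at 37 °C, cells washed ice-cold and lysed, drug quantified by UPLC-MS/MS and normalised to protein. Km from Eadie–Hofstee plot; n=3.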

Substrate in series [21]: O=C1N[C@@H](CO)C(=O)N2C[C@H](O)C[C@@H]12
The series is described as §5. The format is ADME, cell-based. In outline: as §6

Substrate in series [22]: [H][C@@]12C[C@@H](O)CN1C(=O)[C@H](COC(=O)[C@@H](N)C(C)C)NC2=O
The series is described as §5. Type of series: ADME, cell-based. A digest of the protocol:
as §6

Consider `N[C@@H](Cc1ccccc1)C(=O)OC[C@@H]1NC(=O)[C@@H]2C[C@@H](O)CN2C1=O`, for which the half-life at 5000 µM in series [1] is over 20 h; in series [2], over 20 h; in [3] it was 8.2 h; in series [4], 2.6 h; in [5], 2.3 h; in series [6] it was over 20 h. Besides, the half-life at 5000 µM in series [7] is 2.8 h; in [8], under 0.083 h; in series [9] it was 0.16 h; in series [10], 0.29 h. Further, the Ratio in series [11], in [12] and in series [13] was 3 to 35 each time. Moreover, the AUCt in series [14] was 33.9 nM/ml.hr. The peak concentration (Cmax) in series [15] came to 10.7 µM. For the same molecule, in series [16], the time to peak (Tmax) was 1 h. Further, the “beta t1/2” value in series [17] stood at 2.38 h. For the same molecule, the F in series [18] is given as 8.7%.

Regarding `CCC(C)[C@H](N)C(=O)OC[C@@H]1NC(=O)[C@@H]2C[C@@H](O)CN2C1=O` (some centres not stated), the half-life at 5000 µM in series [1] was over 20 h; in series [2] it was over 20 h; in series [3], over 20 h; in series [4], 11.6 h; in series [5] it was 9.6 h; in series [6], over 20 h. The half-life at 5000 µM in series [7] was 10.9 h; in series [8], 0.8 h; in [9], 4.8 h; in [10] it was 4 h. For the same molecule, the Ratio in series [11], in [12] and in series [13] was 3 to 35 throughout. For the same molecule, the Papp entry in series [19] was “Permeable”. Besides, in [14], the AUCt is on record as 122.65 nM/ml.hr. The peak concentration (Cmax) in [15] turned out to be 41.8 µM. Besides, the time of peak concentration (Tmax) in series [16] is 0.9 h. Moreover, the “beta t1/2” value in [17] is 0.9 h. The F in series [18] was found to be 31.6%.

In the case of `CC(C)[C@H](N)C(=O)O[C@@H]1C[C@H]2C(=O)N[C@@H](CO)C(=O)N2C1`, the half-life at 5000 µM in series [1] is over 20 h; in [2] it was over 20 h; in series [3], over 20 h; in [4], 11.4 h; in [5], 11.6 h; in series [6], over 20 h. In addition, the half-life at 5000 µM in [7] is 11.1 h; in series [8], 0.9 h; in series [9], 2.1 h; in series [10], 6.1 h. In addition, the Ratio in series [11], in series [12] and in series [13] was 3 to 35 each time. For the same molecule, the Papp result in [19] was “Permeable”. Besides, the AUCt in series [14] was found to be 139.78 nM/ml.hr. The Cmax in [15] amounted to 98.3 µM. The Tmax in [16] was determined as 0.41 h. Further, in [17], the “beta t1/2” value was determined as 2.51 h. The F in series [18] worked out at 36%.

`CC(C)C[C@H](N)C(=O)OC[C@@H]1NC(=O)[C@@H]2C[C@@H](O)CN2C1=O`: the half-life at 5000 µM was over 20 h in series [1]; over 20 h in series [2]; 14.7 h in series [3]; 2.6 h in [4]; 1.9 h in series [5]; over 20 h in [6]. The half-life at 5000 µM in series [7] is 2.4 h; in series [8] it was under 0.083 h; in series [9] it was 0.16 h; in series [10] it was 0.32 h. Besides, the Ratio in [11], in series [12] and in [13] was 3 to 35 throughout. In series [14], the AUCt turned out to be 28.75 nM/ml.hr. The Cmax in series [15] amounted to 8.95 µM. In [16], the Tmax amounted to 1.3 h. Further, in [17], the “beta t1/2” value is 2.23 h. The F in series [18] is reported as 7.4%.

B1: Solute carrier family 15 member 1 (Homo sapiens) (protein)
chain: MGMSKSHSFFGYPLSIFFIVVNEFCERFSYYGMRAILILYFTNFISWDDNLSTAIYHTFVALCYLTPILGALIADSWLGKFKTIVSLSIVYTIGQAVTSVSSINDLTDHNHDGTPDSLPVHVVLSLIGLALIALGTGGIKPCVSAFGGDQFEEGQEKQRNRFFSIFYLAINAGSLLSTIITPMLRVQQCGIHSKQACYPLAFGVPAALMAVALIVFVLGSGMYKKFKPQGNIMGKVAKCIGFAIKNRFRHRSKAFPKREHWLDWAKEKYDERLISQIKMVTRVMFLYIPLPMFWALFDQQGSRWTLQATTMSGKIGALEIQPDQMQTVNAILIVIMVPIFDAVLYPLIAKCGFNFTSLKKMAVGMVLASMAFVVAAIVQVEIDKTLPVFPKGNEVQIKVLNIGNNTMNISLPGEMVTLGPMSQTNAFMTFDVNKLTRINISSPGSPVTAVTDDFKQGQRHTLLVWAPNHYQVVKDGLNQKPEKGENGIRFVNTFNELITITMSGKVYANISSYNASTYQFFPSGIKGFTISSTEIPPQCQPNFNTFYLEFGSAYTYIVQRKNDSCPEVKVFEDISANTVNMALQIPQYFLLTCGEVVFSVTGLEFSYSQAPSNMKSVLQAGWLLTVAVGNIIVLIVAGAGQFSKQWAEYILFAALLLVVCVIFAIMARFYTYINPAEIEAQFDEDEKKNRLEKSNPYFMSGANSQKQM
Turning to B1, the Km in series [20] was determined as 650 µM; in series [21], 2530 µM; in series [22] it was 860 µM.

In general, half-life refers to the time in which the quantity being followed falls by half. The Cmax is the highest concentration seen after dosing. What is called Tmax is the time from dosing to the highest level. The Km is the substrate concentration at which the rate is half of its maximum.
